Calls of active or inactive are those of the source. The calls are words filed in the database; no cut-off is given here.
Assays:
[1] = biological target: 5-hydroxytryptamine receptor 2A (Homo sapiens, UniProt P28223); assay: Inhibition of serotonin 5-HT2A receptor (unknown origin) at 1 uM
[2] = biological target: 5-hydroxytryptamine receptor 2B (Homo sapiens, UniProt P41595); assay: Inhibition of serotonin 5-HT2B receptor (unknown origin) at 1 uM
[3] = biological target: 5-hydroxytryptamine receptor 1B (Homo sapiens) (UniProt P28222); assay: Inhibition of serotonin 5-HT1B receptor (unknown origin) at 1 uM
Sequence of 5-hydroxytryptamine receptor 1B (Homo sapiens) (P28222 whole entry): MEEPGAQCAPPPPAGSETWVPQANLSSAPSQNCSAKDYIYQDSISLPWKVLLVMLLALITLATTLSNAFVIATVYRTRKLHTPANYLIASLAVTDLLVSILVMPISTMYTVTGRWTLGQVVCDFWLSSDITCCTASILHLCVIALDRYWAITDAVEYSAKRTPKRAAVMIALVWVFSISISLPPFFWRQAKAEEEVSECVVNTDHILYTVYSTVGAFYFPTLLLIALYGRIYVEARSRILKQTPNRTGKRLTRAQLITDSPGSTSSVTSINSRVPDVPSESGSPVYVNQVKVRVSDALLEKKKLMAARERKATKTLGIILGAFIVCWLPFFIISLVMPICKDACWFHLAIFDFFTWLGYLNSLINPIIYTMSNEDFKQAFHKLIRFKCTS

[4] = biological target: 5-hydroxytryptamine receptor 1D (Homo sapiens, UniProt P28221); assay: Inhibition of serotonin 5-HT1D receptor (unknown origin) at 1 uM
Sequence of 5-hydroxytryptamine receptor 1D (P28221 whole entry): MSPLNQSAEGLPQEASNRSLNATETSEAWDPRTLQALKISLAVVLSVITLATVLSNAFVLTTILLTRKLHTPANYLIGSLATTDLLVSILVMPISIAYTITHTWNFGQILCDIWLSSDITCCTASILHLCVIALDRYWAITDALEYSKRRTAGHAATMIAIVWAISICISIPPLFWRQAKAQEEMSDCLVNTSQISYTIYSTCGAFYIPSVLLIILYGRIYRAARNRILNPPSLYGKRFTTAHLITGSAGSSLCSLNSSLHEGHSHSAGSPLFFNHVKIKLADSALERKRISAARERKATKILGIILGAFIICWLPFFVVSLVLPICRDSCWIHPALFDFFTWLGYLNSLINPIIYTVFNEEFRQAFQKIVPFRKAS

[5] = biological target: T1, 5-hydroxytryptamine receptor 1A (Homo sapiens) (UniProt P08908); assay: Inhibition of serotonin 5-HT1A receptor (unknown origin) at 1 uM
T1 sequence (whole entry): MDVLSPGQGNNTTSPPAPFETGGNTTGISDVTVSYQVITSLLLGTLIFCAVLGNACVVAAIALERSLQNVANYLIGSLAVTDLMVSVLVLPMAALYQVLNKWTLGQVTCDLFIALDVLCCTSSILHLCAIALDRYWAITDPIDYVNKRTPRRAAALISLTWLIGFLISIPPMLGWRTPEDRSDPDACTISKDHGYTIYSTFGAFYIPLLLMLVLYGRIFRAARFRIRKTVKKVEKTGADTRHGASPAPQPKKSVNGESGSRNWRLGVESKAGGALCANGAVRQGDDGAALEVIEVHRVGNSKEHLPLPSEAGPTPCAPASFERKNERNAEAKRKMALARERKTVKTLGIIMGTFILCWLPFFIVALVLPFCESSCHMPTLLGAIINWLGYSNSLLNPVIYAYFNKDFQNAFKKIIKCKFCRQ

[6] = Oral bioavailability in beagle dog at 2 mg/kg; type: ADME, organism-based, Canis lupus familiaris; settings: in vivo
[7] = Half life in beagle dog at 2 mg/kg, po; type: ADME, organism-based, Canis lupus familiaris; design: dose 2 mg/kg, route oral; settings: in vivo
[8] = AUC (0 to t) in beagle dog at 2 mg/kg, po; type: ADME, organism-based, Canis lupus familiaris; design: dose 2 mg/kg, route oral; settings: plasma
[9] = Cmax in beagle dog at 2 mg/kg, po; type: ADME, organism-based, Canis lupus familiaris; design: dose 2 mg/kg, route oral; settings: in vivo
[10] = Oral bioavailability in Sprague-Dawley rat at 5 mg/kg; type: ADME, organism-based; settings: in vivo
[11] = Half life in Sprague-Dawley rat at 5 mg/kg, po; type: ADME, organism-based; design: dose 5 mg/kg, route oral; settings: in vivo
[12] = Cmax in Sprague-Dawley rat at 5 mg/kg, po; type: ADME, organism-based; design: dose 5 mg/kg, route oral; settings: in vivo
[13] = AUC (0 to t) in Sprague-Dawley rat at 5 mg/kg, po; type: ADME, organism-based; design: dose 5 mg/kg, route oral; settings: plasma
[14] = Half life in rat liver micrososmes; type: ADME, Microsome; settings: liver microsomes
[15] = biological target: T2, 5-hydroxytryptamine receptor 3A (Homo sapiens, UniProt P46098); assay: Binding affinity to human recombinant 5HT3 receptor
T2 sequence (P46098 whole entry): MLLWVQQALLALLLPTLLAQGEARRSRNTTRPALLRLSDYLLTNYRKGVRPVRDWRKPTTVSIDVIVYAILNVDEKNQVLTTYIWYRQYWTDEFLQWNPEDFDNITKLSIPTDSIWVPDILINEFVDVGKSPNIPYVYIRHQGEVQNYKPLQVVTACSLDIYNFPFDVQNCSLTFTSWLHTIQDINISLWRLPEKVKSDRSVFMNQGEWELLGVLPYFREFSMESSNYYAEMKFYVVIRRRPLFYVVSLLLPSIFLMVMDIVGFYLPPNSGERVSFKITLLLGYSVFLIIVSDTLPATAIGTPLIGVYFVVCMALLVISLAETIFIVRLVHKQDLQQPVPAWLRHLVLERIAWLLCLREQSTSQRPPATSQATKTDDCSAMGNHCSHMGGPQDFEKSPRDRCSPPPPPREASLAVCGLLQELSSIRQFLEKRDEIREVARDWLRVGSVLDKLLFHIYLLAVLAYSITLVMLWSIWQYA

[16] = Permeability across human Caco2 cells; type: ADME, cell-based; settings: Caco-2, read-out: Kp
[17] = biological target: 5-hydroxytryptamine receptor 4 (Homo sapiens, UniProt Q13639); assay: Agonist activity at human recombinant 5HT4 receptor assessed as cAMP accumulation relative to 5-HT; type: functional
Sequence of 5-hydroxytryptamine receptor 4 (Q13639 whole entry): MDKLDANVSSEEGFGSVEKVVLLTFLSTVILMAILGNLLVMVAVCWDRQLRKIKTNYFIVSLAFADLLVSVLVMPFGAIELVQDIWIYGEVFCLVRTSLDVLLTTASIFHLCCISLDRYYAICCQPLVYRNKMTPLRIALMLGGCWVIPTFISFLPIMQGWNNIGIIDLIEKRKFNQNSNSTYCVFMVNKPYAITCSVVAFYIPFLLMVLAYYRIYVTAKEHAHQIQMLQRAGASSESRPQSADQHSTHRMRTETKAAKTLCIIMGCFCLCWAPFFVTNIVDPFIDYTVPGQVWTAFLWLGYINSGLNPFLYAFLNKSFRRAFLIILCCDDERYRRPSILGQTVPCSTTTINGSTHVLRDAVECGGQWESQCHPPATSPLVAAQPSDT
Method in brief: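 cAMP accumulation in cells expressing human recombinant 5-HT4 receptor, reported as pEC50 with intrinsic activity as % of the maximum response achieved by 5-HT.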

Rattus norvegicus [18] = assay: Agonist activity at 5HT4 receptor in ID dosed rat assessed as dose required to cause esophageal relaxation of 0.1 mm; type: functional
Method in brief: (§1)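 Anesthetized rats dosed intraduodenally over about 0.01–10 mg/kg. Esophageal relaxation was tracked by digital sonomicrometry as the change in inter-crystal distance (mm), n = 4–6. An ED50 was derived from the dose–response, and the dose giving a 0.1 mm relaxation response was calculated.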

[19] = Elimination half life in healthy human; type: ADME, organism-based; settings: in vivo, read-out: beta t1/2 (converted)
Rattus norvegicus [20] = assay: Induction of 5-HT4 receptor-mediated esophageal relaxation in ID dosed rat; type: functional; method in brief: as §1
Cavia porcellus = assay: Prokinetic activity at guinea pig colonic transit model assessed as reduction in time taken for excretion of first pellet at 0.03 mg/kg, sc by carmine red dye-based assay relative to vehicle-treated control; type: functional; design: scale not given: the % may be the effect or the level left; settings: route subcutaneous
Method in brief: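 Conscious guinea pigs given sc doses of 0.03, 0.3 or 3 mg/kg or vehicle (2 mL/kg), n = 9–22 per group. Colonic transit was measured as time to excretion of the first fecal pellet containing carmine red dye marker. Compared with vehicle by ANOVA with Dunnett's post-hoc test, p < 0.05.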

[21] = Cardiotoxicity in human coronary artery assessed as coronary artery constriction; type: toxicity, tissue-based
[22] = Cardiotoxicity in pig coronary artery assessed as coronary artery constriction; type: toxicity, tissue-based, Sus scrofa
[23] = Cardiotoxicity in dog coronary artery assessed as coronary artery constriction; type: toxicity, tissue-based, Canis lupus familiaris
[24] = biological target: 5-hydroxytryptamine receptor 6 (Homo sapiens) (UniProt P50406); assay: Inhibition of serotonin 5-HT6 receptor (unknown origin) at 1 uM
Sequence of 5-hydroxytryptamine receptor 6 (Homo sapiens) (P50406 whole entry): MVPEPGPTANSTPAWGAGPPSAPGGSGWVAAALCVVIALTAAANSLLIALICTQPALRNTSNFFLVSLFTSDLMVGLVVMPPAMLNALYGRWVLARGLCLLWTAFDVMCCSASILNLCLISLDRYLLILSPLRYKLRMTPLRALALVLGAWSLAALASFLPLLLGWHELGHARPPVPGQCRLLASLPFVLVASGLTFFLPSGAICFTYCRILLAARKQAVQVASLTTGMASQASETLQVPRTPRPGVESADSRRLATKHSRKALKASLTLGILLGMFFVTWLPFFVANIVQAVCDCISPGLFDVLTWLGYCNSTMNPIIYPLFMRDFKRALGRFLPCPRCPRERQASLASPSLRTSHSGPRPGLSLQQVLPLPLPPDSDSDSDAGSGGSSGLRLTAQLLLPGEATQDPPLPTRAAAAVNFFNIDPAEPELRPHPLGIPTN

[25] = biological target: 5-hydroxytryptamine receptor 7 (Homo sapiens, UniProt P34969); assay: Inhibition of serotonin 5-HT7 receptor (unknown origin) at 1 uM
Sequence of 5-hydroxytryptamine receptor 7 (P34969 whole entry): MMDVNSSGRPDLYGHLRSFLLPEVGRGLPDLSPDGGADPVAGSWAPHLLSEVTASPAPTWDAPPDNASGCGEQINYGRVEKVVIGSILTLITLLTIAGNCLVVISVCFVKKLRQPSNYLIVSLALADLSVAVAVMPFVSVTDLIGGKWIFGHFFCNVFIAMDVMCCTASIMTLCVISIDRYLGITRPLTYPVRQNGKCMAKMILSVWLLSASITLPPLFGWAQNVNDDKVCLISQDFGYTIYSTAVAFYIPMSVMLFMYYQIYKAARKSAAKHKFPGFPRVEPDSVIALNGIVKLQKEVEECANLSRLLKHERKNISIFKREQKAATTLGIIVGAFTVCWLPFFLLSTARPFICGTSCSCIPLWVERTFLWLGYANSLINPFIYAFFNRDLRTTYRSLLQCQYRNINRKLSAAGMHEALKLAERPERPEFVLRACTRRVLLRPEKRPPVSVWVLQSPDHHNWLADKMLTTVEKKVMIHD

[26] = biological target: 5-hydroxytryptamine receptor 5A (Homo sapiens) (UniProt P47898); assay: Inhibition of serotonin 5-HT5A receptor (unknown origin) at 1 uM
Sequence of 5-hydroxytryptamine receptor 5A (Homo sapiens) (P47898 whole entry): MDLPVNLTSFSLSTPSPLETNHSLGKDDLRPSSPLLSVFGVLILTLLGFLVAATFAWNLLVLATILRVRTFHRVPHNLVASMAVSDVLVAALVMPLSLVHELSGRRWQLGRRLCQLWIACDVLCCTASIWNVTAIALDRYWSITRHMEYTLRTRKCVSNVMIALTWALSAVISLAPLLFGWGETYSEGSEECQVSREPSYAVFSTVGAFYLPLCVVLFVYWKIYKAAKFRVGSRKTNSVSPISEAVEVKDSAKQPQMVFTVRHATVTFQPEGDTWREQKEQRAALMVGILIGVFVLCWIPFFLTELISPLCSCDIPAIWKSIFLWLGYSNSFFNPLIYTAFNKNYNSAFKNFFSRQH

[27] = biological target: T3, 5-hydroxytryptamine receptor 2C (Homo sapiens) (UniProt P28335); assay: Inhibition of serotonin 5-HT2C receptor (unknown origin) at 1 uM
T3 sequence (whole entry): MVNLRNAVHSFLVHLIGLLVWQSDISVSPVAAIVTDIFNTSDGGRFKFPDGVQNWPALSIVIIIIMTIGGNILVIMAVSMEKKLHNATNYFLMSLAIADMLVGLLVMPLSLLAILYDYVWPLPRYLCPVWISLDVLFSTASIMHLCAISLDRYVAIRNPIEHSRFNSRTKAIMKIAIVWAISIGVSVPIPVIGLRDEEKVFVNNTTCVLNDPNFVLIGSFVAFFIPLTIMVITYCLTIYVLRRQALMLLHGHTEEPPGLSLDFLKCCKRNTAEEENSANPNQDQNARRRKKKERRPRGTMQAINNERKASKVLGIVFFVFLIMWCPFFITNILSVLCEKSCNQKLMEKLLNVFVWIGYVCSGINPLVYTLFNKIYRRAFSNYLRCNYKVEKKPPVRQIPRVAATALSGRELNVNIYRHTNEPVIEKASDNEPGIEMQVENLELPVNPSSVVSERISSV

[28] = biological target: T4, 5-hydroxytryptamine receptor 3A (Homo sapiens) (UniProt P46098); assay: Inhibition of serotonin 5-HT3A receptor (unknown origin) at 1 uM
T4 sequence (whole entry): T2 sequence (P46098 whole entry)

[29] = biological target: 5-hydroxytryptamine receptor 4 (Cavia porcellus) (UniProt O70528)
Sequence of 5-hydroxytryptamine receptor 4 (Cavia porcellus) (O70528 whole entry): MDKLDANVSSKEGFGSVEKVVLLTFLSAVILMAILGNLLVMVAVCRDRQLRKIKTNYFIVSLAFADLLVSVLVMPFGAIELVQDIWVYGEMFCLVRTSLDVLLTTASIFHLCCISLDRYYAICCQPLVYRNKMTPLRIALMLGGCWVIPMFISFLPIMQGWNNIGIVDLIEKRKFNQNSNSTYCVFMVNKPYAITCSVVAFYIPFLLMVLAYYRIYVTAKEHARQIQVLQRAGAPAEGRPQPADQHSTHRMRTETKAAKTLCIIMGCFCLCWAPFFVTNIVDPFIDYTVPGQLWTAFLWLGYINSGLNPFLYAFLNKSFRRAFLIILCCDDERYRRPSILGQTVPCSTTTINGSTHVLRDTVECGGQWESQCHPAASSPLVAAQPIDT

Homo sapiens = organism: Homo sapiens; assay: Increase in bowel movements in healthy human at 0.1 to 20 mg after 24 hrs relative to placebo

Sequence of 5-hydroxytryptamine receptor 2B (P41595 whole entry): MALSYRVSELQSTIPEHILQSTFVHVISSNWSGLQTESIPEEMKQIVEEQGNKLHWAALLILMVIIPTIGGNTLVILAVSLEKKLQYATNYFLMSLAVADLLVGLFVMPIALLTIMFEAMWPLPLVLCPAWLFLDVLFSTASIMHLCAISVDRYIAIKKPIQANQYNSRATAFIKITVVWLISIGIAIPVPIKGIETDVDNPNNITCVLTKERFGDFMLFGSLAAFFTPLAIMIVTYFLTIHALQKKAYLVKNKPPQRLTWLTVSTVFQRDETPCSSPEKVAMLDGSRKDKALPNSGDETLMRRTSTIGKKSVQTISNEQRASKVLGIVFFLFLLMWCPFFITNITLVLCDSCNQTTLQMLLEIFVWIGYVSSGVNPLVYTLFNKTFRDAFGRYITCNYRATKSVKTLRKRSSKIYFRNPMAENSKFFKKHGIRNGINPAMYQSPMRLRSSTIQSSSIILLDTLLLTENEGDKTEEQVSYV
Sequence of 5-hydroxytryptamine receptor 2A (P28223 whole entry): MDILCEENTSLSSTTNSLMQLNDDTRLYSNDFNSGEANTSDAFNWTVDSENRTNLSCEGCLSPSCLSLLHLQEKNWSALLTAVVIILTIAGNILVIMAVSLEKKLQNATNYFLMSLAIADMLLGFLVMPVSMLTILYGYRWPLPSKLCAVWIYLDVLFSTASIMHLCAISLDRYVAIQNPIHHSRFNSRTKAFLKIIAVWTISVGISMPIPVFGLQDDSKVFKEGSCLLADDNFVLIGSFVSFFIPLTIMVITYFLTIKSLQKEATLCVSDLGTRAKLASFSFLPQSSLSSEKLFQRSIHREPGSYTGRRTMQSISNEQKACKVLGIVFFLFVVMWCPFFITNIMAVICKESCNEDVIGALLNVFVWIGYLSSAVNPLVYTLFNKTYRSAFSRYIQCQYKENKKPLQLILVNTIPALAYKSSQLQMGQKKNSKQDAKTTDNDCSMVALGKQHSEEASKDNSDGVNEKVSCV

inhibition [1]: < 50%
inhibition [2]: < 50%
inhibition [3]: < 50%
inhibition [4]: < 50%
inhibition [5]: < 50%
bioavailability [6]: 63%
half-life [7]: 3.5 h
AUC(0-t) [8]: 2280 ng·h/mL
Cmax [9]: 464 ng/mL
bioavailability [10]: 77%
half-life [11]: 1.6 h
Cmax [12]: 818 ng/mL
AUC(0-t) [13]: 1240 ng·h/mL
half-life [14]: 1.43 h
Ki [15]: 100 µM
Papp [16]: 54 ×10⁻⁶ cm/s
Intrinsic activity [17]: 83%
half-life [19]: 12 h
Activity (Rattus norvegicus [20]): Dose-dependent effect
inhibition [24]: < 50%
inhibition [25]: < 50%
inhibition [26]: < 50%
inhibition [27]: < 50%
inhibition [28]: < 50%
pKb(app) [29]: 9.3
Compound: COC(=O)N1CCC(CN2CCC(CNC(=O)c3cccc4[nH]c(C(C)C)nc34)CC2)CC1
Activity (Rattus norvegicus [18]): 0.23 mg/kg
ED50 (Rattus norvegicus [20]): 0.15 mg/kg
Activity (Cavia porcellus): 40%
Activity [21]: Non-toxic
Activity [22]: Non-toxic
Activity [23]: Non-toxic
Activity (Homo sapiens): Active

From ChEMBL document CHEMBL2401700, “Discovery of TD-8954, a clinical stage 5-HT(4) receptor agonist with gastrointestinal prokinetic properties” (Bioorg Med Chem Lett, 2013)
